Screening data deposited in PubChem by several laboratories.
Hits are enriched below; roughly 2.8% of the tested compounds scored in any of these assays.
EP2 antag: blocks the human prostaglandin E2 receptor EP2; inhibition, % at 25 µM; hit rate 0.52% among 260,000; AID 1422; C6 glioma cells expressing human EP2, cAMP TR-FRET; cells stimulated with saturating PGE2;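 active = percent inhibition above 40 after rounding to a whole number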;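 note: rat C6 glioma host cells with rolipram phosphodiesterase inhibitor present; the protocol text gives 20 µM as final concentration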
NPY Y1 blocker: antagonists of human neuropeptide Y receptor Y1; P25929; HEK293-CNG Y1 cells, membrane potential fluorescence; NPY at EC95, then isoproterenol; inhibition, % at 3.6 µM; hit rate 1% among 200,000;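 active = inhibition above the campaign mean inhibition of all tested compounds plus 3 SD, cut at about 20% in these data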;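 note: 0% = DMSO wells given NPY plus isoproterenol and 100% = isoproterenol alone without NPY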
Target sequence (P25929 whole entry, looked up): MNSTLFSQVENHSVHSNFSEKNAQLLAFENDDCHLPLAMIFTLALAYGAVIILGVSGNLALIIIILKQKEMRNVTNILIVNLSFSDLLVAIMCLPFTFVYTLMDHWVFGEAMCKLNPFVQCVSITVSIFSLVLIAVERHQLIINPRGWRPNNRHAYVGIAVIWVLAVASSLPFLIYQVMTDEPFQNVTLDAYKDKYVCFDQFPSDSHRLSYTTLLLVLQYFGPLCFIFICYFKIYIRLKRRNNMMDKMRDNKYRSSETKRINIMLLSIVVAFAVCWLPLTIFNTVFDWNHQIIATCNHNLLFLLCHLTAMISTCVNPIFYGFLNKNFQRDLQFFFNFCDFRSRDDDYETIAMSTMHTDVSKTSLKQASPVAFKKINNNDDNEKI
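Test system – HEK293 Y1/CNG channel cell line · Also added – NPY agonist 25 nM, then isoproterenol 1 µM plus Ro 20-1724 25 µM · Compound dosing – one concentration, 3.6 µM, in 0.4% DMSO · Schedule – compound incubation 1 h at room temperature, readout 45 min post-stimulation · Technique – fluorescence, membrane potential probe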
NPY Y2 blocker: blocks the human neuropeptide Y Y2 receptor; P49146; NPY-Y2 expressing cells, antagonist mode; inhibition, % at 2.7 µM; hit rate 0.99% among 140,000; AID 793; in the data active = inhibition above about 17%;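 note: 0% = vehicle with agonist challenge and 100% = reference antagonist with challenge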
EP2 mod: modulates human prostaglandin E2 receptor EP2 signaling. P43116. EP2-expressing cells, cAMP HTRF FRET, PGE2 co-stimulation. induction, % at 25 µM. hit rate 0.83% among 260,000;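 active = compounds whose cAMP rise, as percent of the full-agonist control response, exceeds 60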;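 note: rat C6 glioma line stably carrying human EP2 under a CMV promoter; the protocol text gives 20 µM as final concentration; 100% = response of wells given 1 µM PGE2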
NPY2 pot ag: potentiators or agonists of human neuropeptide Y receptor Y2; activation, % at 3.6 µM; P49146; hit rate 0.45% among 220,000; cells expressing NPY-Y2, potentiator/agonist read-out; AID 1359; in the data active = activation above about 27%;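 note: cells stimulated with NPY near EC25 plus isoproterenol at EC100; 0% = vehicle plus submaximal agonist and 100% = vehicle plus saturating agonist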
NPY1 pot ag: potentiators or agonists of human neuropeptide Y receptor Y1; P25929; NPY-Y1 expressing cells, potentiator/agonist activation; activation, % at 3.6 µM; hit rate 0.37% among 220,000; AID 1304; in the data active = activation above about 33%, passing the limit was not always enough;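 note: cells stimulated with NPY at EC10 then isoproterenol at EC100; 0% = low agonist plus stimulus and 100% = saturating agonist plus stimulus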
Starred values were filed as active, the others as inactive; ! = a repeat was not active.

How did COc1ccc(-c2cc(N)n(S(=O)(=O)c3c(F)c(F)c(F)c(F)c3F)n2)cc1OC do in these assays?
EP2 antag: 17.4; NPY Y1 blocker: 87.4*; NPY Y2 blocker: 98.5*; EP2 mod: -53.5; NPY2 pot ag: -27.1; NPY1 pot ag: -89.6

What do the screens show for `COc1ccc(-c2cc(C(F)(F)F)nc(SCC(=O)Nc3cc(C)on3)n2)cc1OC`?
EP2 antag: 6.2; NPY Y1 blocker: 6.7; NPY Y2 blocker: 22.4*; EP2 mod: 3.5; NPY2 pot ag: 8.6; NPY1 pot ag: -2.5

What do the screens show for `Cc1ccc(C(=O)c2no[n+]([O-])c2C(=O)c2ccc(C)cc2)cc1`?
EP2 antag: 49.8*; NPY Y1 blocker: 5.0; NPY Y2 blocker: 7.6; EP2 mod: -45.0; NPY2 pot ag: -17.9; NPY1 pot ag: -18.0

Results for O=C1C=CC(=O)N1CCNc1ncc(C(F)(F)F)cc1Cl ?
EP2 antag: 100.8*; NPY Y1 blocker: 1.0; EP2 mod: -49.8; NPY2 pot ag: 10.2; NPY1 pot ag: 2.1

How did O=C(O)c1cc(-c2ccc3c(c2)OCO3)nc2ccccc12 do in these assays?
EP2 antag: 17.0; NPY Y1 blocker: 5.5; NPY Y2 blocker: 5.2; EP2 mod: 5.2; NPY2 pot ag: -5.4; NPY1 pot ag: 1.9

How did CC1CCN(C(=O)CN2CCC(n3nnc4ccccc4c3=O)CC2)CC1 do in these assays?
EP2 antag: 5.7; EP2 mod: -15.5

What do the screens show for `O=S(=O)(O)c1ccc2cc(N=Nc3cc(S(=O)(=O)O)c4cccnc4c3O)ccc2c1`?
EP2 antag: 52.0*; EP2 mod: 16.4

How did O=[N+]([O-])c1cccc(S(=O)(=O)Nc2nc3ccccc3nc2Nc2cccc(S(=O)(=O)N3CCCCC3)c2)c1 do in these assays?
EP2 antag: 8.8; NPY Y1 blocker: -0.1; NPY Y2 blocker: -1.4; EP2 mod: -16.8; NPY2 pot ag: 3.3; NPY1 pot ag: 5.5

Results for CN1c2cccc3cccc(c23)N(C)C1c1cccs1 ?
EP2 antag: 4.7; NPY Y1 blocker: 2.6; NPY Y2 blocker: 4.4; EP2 mod: 64.4*; NPY2 pot ag: -1.8; NPY1 pot ag: 21.6

Results for COc1cc(NS(=O)(=O)c2ccc(NC(C)=O)cc2)nc(OC)n1 ?
EP2 antag: 8.2; NPY Y1 blocker: 2.3; NPY Y2 blocker: 0.7; EP2 mod: 34.6; NPY2 pot ag: -8.2; NPY1 pot ag: -22.2

How did CCOc1ccccc1CNCCNCC(C)O (centres undefined) do in these assays?
EP2 antag: 1.8; NPY Y1 blocker: 4.3; EP2 mod: 13.2; NPY2 pot ag: -7.9; NPY1 pot ag: -1.7

How did C=CCn1c(SC(C)C(=O)Nc2c(C)cccc2C)nnc1-c1ccncc1 (centres undefined) do in these assays?
EP2 antag: 8.1; EP2 mod: -26.3

Results for O=C(NC1CCCCC1)C(c1cccs1)N(Cc1cccs1)C(=O)c1cccs1 (centres undefined) ?
EP2 antag: 24.3; NPY Y1 blocker: 40.6*; NPY Y2 blocker: 18.4*; EP2 mod: 39.8; NPY2 pot ag: -11.2; NPY1 pot ag: -48.7

What do the screens show for `O=S1(=O)c2ccccc2N=NN1Cc1ccc(Cl)cc1`?
EP2 antag: 42.6*; NPY Y1 blocker: -2.3; NPY Y2 blocker: 2.2; EP2 mod: -22.8; NPY2 pot ag: -1.2; NPY1 pot ag: 10.7

What do the screens show for `CC(C)(C)c1cc(C(=O)N2CCC(O)(c3ccccn3)CC2)n[nH]1`?
EP2 mod: -33.6

What do the screens show for `Cc1nc(NC(=O)c2cc(Cl)ccc2Cl)sc1C`?
EP2 antag: 9.6; EP2 mod: -8.3

How did Oc1ccc(NCc2ccccc2OCc2ccccc2F)cc1 do in these assays?
EP2 antag: 16.9; NPY Y1 blocker: -4.4; NPY Y2 blocker: 3.0; EP2 mod: 30.3; NPY2 pot ag: -23.9; NPY1 pot ag: 0.1

Results for Cc1ccc(N(C)S(=O)(=O)c2cccc(C(=O)Nc3nnc(C4CC4)s3)c2)cc1 ?
EP2 antag: 4.3; NPY Y1 blocker: -2.8; EP2 mod: -36.7; NPY2 pot ag: 13.0; NPY1 pot ag: 22.4

Results for O=C(c1nn(Cc2ccccc2)c(=O)c2ccccc12)N1CCN(c2ccccn2)CC1 ?
EP2 antag: 3.8; NPY Y1 blocker: 46.4*; NPY Y2 blocker: 20.3*; EP2 mod: 35.5; NPY2 pot ag: -8.6; NPY1 pot ag: -34.0

What do the screens show for `CC(C)(C)c1ccc(Cn2nnc3c(=O)[nH]c(C4CCN(C(=O)C5CCCCC5)CC4)nc32)cc1`?
EP2 antag: 7.7; EP2 mod: 71.5*

Results for CCn1c(=O)c(C(=O)NCc2ccc(OC)c(OC)c2)c(O)c2ccccc21 ?
EP2 antag: 9.8; NPY Y1 blocker: -0.6; NPY Y2 blocker: 0.0; EP2 mod: 60.7*!; NPY2 pot ag: 8.5; NPY1 pot ag: -2.3

What do the screens show for `Fc1cccc(NC(=S)N2CCCCC2)c1`?
EP2 antag: 15.5; NPY Y1 blocker: -2.6; NPY Y2 blocker: 0.9; EP2 mod: 4.8; NPY2 pot ag: -4.5; NPY1 pot ag: 104.1*

How did Brc1ccc(-c2csc(-c3c[nH]c4ccccc34)n2)cc1 do in these assays?
EP2 antag: 14.7; NPY Y1 blocker: -4.6; NPY Y2 blocker: -2.8; EP2 mod: -5.2; NPY2 pot ag: 10.8; NPY1 pot ag: 5.3

What do the screens show for `CCOC(=O)C1CCCN(C(=O)Cn2sc3nc(C)cc(C)c3c2=O)C1` (centres undefined)?
EP2 antag: 114.6*; NPY Y1 blocker: 7.5; NPY Y2 blocker: 1.7; EP2 mod: -14.6; NPY2 pot ag: 0.4; NPY1 pot ag: -2.1

How did Cc1nnc2nc(-c3ccccc3)nc(-c3ccccc3)n12 do in these assays?
EP2 antag: 5.9; EP2 mod: 82.2*; NPY2 pot ag: -14.0; NPY1 pot ag: -13.6

Results for CC1CCc2c(sc(NC(=S)NC(=O)c3ccccc3)c2C(N)=O)C1 (centres undefined) ?
EP2 antag: 7.4; EP2 mod: -28.5

How did O=C(O)c1ccccc1-c1ccccc1C(=O)Nc1ccc2c(c1)Cc1ccccc1-2 do in these assays?
EP2 antag: 38.7; EP2 mod: 31.0

What do the screens show for `CCN(Cc1ccccc1)C(=O)C1CCN(CC2CC=CCC2)CC1` (centres undefined)?
EP2 antag: 5.2; NPY Y1 blocker: 5.7; NPY Y2 blocker: 2.5; EP2 mod: -24.4; NPY2 pot ag: -1.8; NPY1 pot ag: -10.8

Results for CCC(=O)N(CCC(c1ccco1)c1ccccc1OC)Cc1cccs1 (centres undefined) ?
EP2 antag: 6.7; NPY Y1 blocker: 25.1*; NPY Y2 blocker: 22.1*; EP2 mod: 46.5; NPY2 pot ag: 0.5; NPY1 pot ag: -3.0

What do the screens show for `Cc1sc2nc(C)n3c(=O)n(CC(=O)NCc4ccco4)nc3c2c1C`?
EP2 antag: 10.1; EP2 mod: -53.4

How did CCN(CC)S(=O)(=O)c1ccc(S(=O)(=O)N2CCN(S(C)(=O)=O)CC2)cc1 do in these assays?
EP2 antag: 11.1; EP2 mod: -0.1

Results for Cc1cccc2cc(C(c3nnnn3C(C)(C)C)N(Cc3ccccc3)Cc3ccco3)c(=O)[nH]c12 (centres undefined) ?
EP2 antag: 6.3; EP2 mod: 36.0

How did CCOC(=O)Cn1nnc2c(sc3nc4c(c(-c5ccc(Cl)cc5)c32)CCC4)c1=O do in these assays?
EP2 antag: 15.1; NPY Y1 blocker: 18.9; NPY Y2 blocker: 21.7*; EP2 mod: 12.6; NPY2 pot ag: -14.0; NPY1 pot ag: -22.7
